{"data": "Assay results from different studies", "note": "Protocols differ between the studies behind these lines."}
{"Compound": "Oc1c(-n2ccnn2)cnn1-c1cc(N2CCOCC2)ncn1", "host": "female dog", "medium": "plasma", "route": "intravenous", "dose": "3 mg/kg", "measurement": "Vd", "result": "0.78 L/kg"}
{"Compound": "C=CC(=O)Nc1cc(Nc2nccc(Nc3cc(Cl)c(F)cc3C(C)(C)O)n2)c(OC)cc1N1CC[C@@H](N(C)C)C1", "host": "beagle dog", "medium": "plasma", "route": "intravenous", "dose": "1 mg/kg", "measurement": "Vd", "result": "29.5 L/kg"}
{"Compound": "CCn1c(=O)c(-c2cc(NC(=O)Nc3ccccc3)c(F)cc2Br)cc2cnc(NC)cc21", "host": "beagle dog", "medium": "plasma", "route": "oral", "dose": "5 mg/kg", "notes": "single dose", "measurement": "Vd/F", "result": "12.7 L/kg"}
{"Compound": "COCc1nn(Cc2ccc(Cn3ccccc3=O)cc2)cc1C(=O)NCc1nccc(OC)c1F", "host": "male beagle dog", "medium": "plasma", "route": "intravenous", "dose": "1 mg/kg", "measurement": "Vd", "result": "< 1 L"}
{"Compound": "CC[C@@H]1CN(C(=O)NCC(F)(F)F)C[C@@H]1c1cnc2cnc3[nH]ccc3n12", "host": "beagle dog", "medium": "plasma", "route": "oral", "dose": "1 mg/kg", "notes": "single dose", "measurement": "Vd/F", "result": "29.1 L/kg"}
{"Compound": "COc1ccnc(CNC(=O)c2cn(Cc3ccc(Cn4ccccc4=O)cc3)nc2C(F)(F)F)c1F", "host": "male beagle dog", "medium": "plasma", "route": "intravenous", "dose": "1 mg/kg", "measurement": "Vd", "result": "< 1 L"}
{"Compound": "O=C(NCCN1CCCC1)c1cc(-c2ccc(CN3CCOCC3)cc2)nc2ccc(F)cc12", "host": "male beagle dog", "medium": "blood", "route": "intravenous", "dose": "1 mg/kg", "measurement": "Vd", "result": "30 L/kg"}
{"Compound": "Cc1nnc2sc(C(=O)NCc3ccc(-c4cccnc4F)cc3)c(N)c2c1C", "host": "dog", "medium": "plasma", "route": "intravenous", "measurement": "Vd", "result": "0.7 L/kg"}
{"Compound": "CN1CCC(c2ccccc2CC(C)(C)Nc2nc(N3CCOCC3)nc(-n3c(C(F)F)nc4ccccc43)n2)CC1", "host": "dog", "medium": "plasma", "route": "intravenous", "dose": "2 mg/kg", "notes": "single dose", "measurement": "Vd", "result": "9.7 L/kg"}
